In one assay the target is T1, Proteinase-activated receptor 1 (Homo sapiens, UniProt P25116).
T1 sequence (P25116 whole entry): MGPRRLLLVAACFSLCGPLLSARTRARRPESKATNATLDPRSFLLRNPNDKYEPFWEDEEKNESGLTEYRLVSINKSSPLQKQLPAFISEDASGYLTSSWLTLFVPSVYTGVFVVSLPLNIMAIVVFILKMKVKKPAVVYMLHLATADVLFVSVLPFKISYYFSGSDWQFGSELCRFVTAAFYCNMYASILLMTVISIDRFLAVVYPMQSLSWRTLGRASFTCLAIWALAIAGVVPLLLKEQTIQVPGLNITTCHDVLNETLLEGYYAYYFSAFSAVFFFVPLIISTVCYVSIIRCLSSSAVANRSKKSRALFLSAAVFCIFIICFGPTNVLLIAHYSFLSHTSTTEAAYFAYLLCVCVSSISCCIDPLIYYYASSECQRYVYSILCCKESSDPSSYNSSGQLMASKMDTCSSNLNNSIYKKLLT
The experiment in a line: Antagonist activity at human PAR1 expressed in Ga15-HEK293 cells assessed as reduction in PAR1 AP SFFLRR-NH2-induced cytosolic calcium incubated for 24 hrs by FLIPR - calcium mobilization assay. It counts as functional, cell-based.
Details: not given
In short, it runs like this: (§1)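 HEK293/Gα15 cells stably expressing human PAR1, PAR2 or PAR4, seeded at 45,000 cells/well and grown for 24 h at 37 °C, 5% CO₂. Cells loaded with calcium dye for 60 min at 37 °C in the dark. Compounds diluted from DMSO in HBSS and preincubated in the dark at room temperature. Agonists: SFFLRR (PAR1), 2-furoyl-LIGRLO-NH₂ (PAR2), AYPGKF-NH₂ (PAR4). Fluorescence read on FLIPR; 10-point half-log curves; mean of ≥2 determinations.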
A general note: Calcium assays in cells follow changes in intracellular calcium, usually with a dye or a luminescent sensor.
The IC50 is the concentration that inhibits the measured activity by half. Turning to `CCc1cc(-c2nc3c(Cl)cc(OC)cc3s2)c2ncn(C)c(=O)c2c1`, the IC50 was over 3160 nM.
`Cc1cc(-c2nc3c(s2)CCCC3)c2ncn(C)c(=O)c2c1`: the IC50 is over 3160 nM.
Still for that read-out and setting: next, `COc1cc(F)c2nc(-c3cc(C)cc4c(=O)n(C)cnc34)sc2c1`: over 3160 nM.

A further assay has as its target T2, Proteinase-activated receptor 4 (Homo sapiens, UniProt Q96RI0).
T2 sequence (Q96RI0 whole entry): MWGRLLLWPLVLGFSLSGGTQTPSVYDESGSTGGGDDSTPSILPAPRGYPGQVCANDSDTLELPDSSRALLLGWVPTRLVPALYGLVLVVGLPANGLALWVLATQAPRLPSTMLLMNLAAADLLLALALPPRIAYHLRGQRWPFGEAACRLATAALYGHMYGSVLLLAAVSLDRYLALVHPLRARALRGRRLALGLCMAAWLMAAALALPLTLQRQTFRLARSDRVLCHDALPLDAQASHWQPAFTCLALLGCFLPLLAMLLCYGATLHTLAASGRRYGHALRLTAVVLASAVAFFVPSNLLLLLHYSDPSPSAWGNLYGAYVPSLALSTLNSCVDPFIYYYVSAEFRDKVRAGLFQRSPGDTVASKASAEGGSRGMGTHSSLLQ
The experiment in a line: Antagonist activity at human PAR4 expressed in Ga15-HEK293 cells assessed as reduction in PAR4 AP AYPGKF-NH2-induced cytosolic calcium incubated for 24 hrs by FLIPR - calcium mobilization assay. Type of assay: functional, cell-based.
Details: not given
In short, it runs like this: as §1
For the compound `CCc1cc(-c2nc3c(Cl)cc(OC)cc3s2)c2ncn(C)c(=O)c2c1`, the IC50 came to 6.8 nM.
Still for that read-out and setting: under `Cc1cc(-c2nc3c(s2)CCCC3)c2ncn(C)c(=O)c2c1` stands 5.7 nM.
Regarding `COc1cc(F)c2nc(-c3cc(C)cc4c(=O)n(C)cnc34)sc2c1`, the IC50 turned out to be 3.2 nM.

In a further assay the target is T3, Proteinase-activated receptor 2 (Homo sapiens, UniProt P55085).
T3 sequence (P55085 whole entry): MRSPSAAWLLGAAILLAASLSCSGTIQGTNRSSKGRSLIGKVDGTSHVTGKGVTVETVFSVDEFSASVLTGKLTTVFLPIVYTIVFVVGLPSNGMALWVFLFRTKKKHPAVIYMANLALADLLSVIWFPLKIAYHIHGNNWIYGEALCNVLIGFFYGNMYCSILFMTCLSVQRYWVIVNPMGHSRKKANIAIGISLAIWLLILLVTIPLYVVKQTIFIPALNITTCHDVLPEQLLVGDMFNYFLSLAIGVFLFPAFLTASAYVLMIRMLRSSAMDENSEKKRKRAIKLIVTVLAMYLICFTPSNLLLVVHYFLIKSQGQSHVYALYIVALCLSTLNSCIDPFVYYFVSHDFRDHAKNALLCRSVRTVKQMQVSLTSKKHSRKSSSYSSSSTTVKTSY
Kind of assay: Antagonist activity at human PAR2 expressed in Ga15-HEK293 cells assessed as reduction in PAR2 AP 2-furoyl-LIGRLO-NH2-induced cytosolic calcium incubated for 24 hrs by FLIPR - calcium mobilization assay. Type of assay: functional, cell-based.
Details: not given
The method, boiled down: as §1
As for `CCc1cc(-c2nc3c(Cl)cc(OC)cc3s2)c2ncn(C)c(=O)c2c1`, the IC50 was over 1000 nM.
On the same count and under the same terms, next, `Cc1cc(-c2nc3c(s2)CCCC3)c2ncn(C)c(=O)c2c1`: over 1000 nM.
Consider `COc1cc(F)c2nc(-c3cc(C)cc4c(=O)n(C)cnc34)sc2c1`, for which the IC50 is over 1000 nM.

The next assay concerns the target T4, Proteinase-activated receptor 4 (Homo sapiens) (UniProt Q96RI0).
T4 sequence (whole entry): T2 sequence (Q96RI0 whole entry)
Kind of assay: Antagonist activity at PAR4 in human platelet-rich plasma assessed as inhibition of PAR4 AP AYPGKF-NH2-induced platelet aggregation at 0.2 uM by photo-turbidimetry assay relative to control. Type of assay: functional.
Details: not given
In short, it runs like this:
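Human PRP from donated blood, spun at 160×g for 15 min, then adjusted to 3×10⁸/mL with PPP (2000×g, 15 min). Compound or saline vehicle preincubated with PRP for 5 min at 37 °C. Aggregation induced by AYPGKF-NH₂; maximal aggregation measured by light transmittance for 5 min. Percent inhibition at a single point; IC50 from ≥5 concentrations by curve fitting.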
Usually inhibition stands for the relative decrease from the control value, in per cent. On to `Cc1cc(-c2nc3c(s2)CCCC3)c2nc(C)n(C)c(=O)c2c1`, for which the inhibition is 17%.
For the compound `Cc1cc(-c2cccc(Cl)c2Cl)c2ncn(C)c(=O)c2c1`, the inhibition stood at 34.3%.
As for `CCn1cnc2c(-c3nc4c(Cl)cc(OC)cc4s3)cc(C)cc2c1=O`, the inhibition is 36.5%.
Still for that read-out and setting: under `CCCCc1cc(-c2nc3c(s2)CCCC3)c2ncn(C)c(=O)c2c1` stands 25.7%.
Same read-out and setting: next, `Cc1cc(-c2nc3c(Cl)cc(OCCNS(=O)(=O)c4ccc(Cl)cc4)cc3s2)c2ncn(C)c(=O)c2c1`: 32.3%.
Consider `Cc1ccc(S(=O)(=O)NCCOc2cc(Cl)c3nc(-c4cc(C)cc5c(=O)n(C)cnc45)sc3c2)cc1`, for which the inhibition stood at 30.5%.
The same measure, in the same setting: under `Cn1cnc2c(-c3nc4c(s3)CCCC4)cccc2c1=O` stands 19.8%; under `Cc1cc(-c2nc3c(Cl)cc(OCCNS(=O)(=O)c4ccc(F)cc4)cc3s2)c2ncn(C)c(=O)c2c1`, 8.7%; under `COc1cc(F)c2nc(-c3cccc4c(=O)n(C)cnc34)sc2c1`, 18.7%.
Take `Cc1cc(-c2nc3c(Cl)cc(OCCN)cc3s2)c2ncn(C)c(=O)c2c1`: the inhibition came out at 33.2%.
Still for that read-out and setting: under `COc1cc(Cl)c2nc(-c3cccc4c(=O)n(C)cnc34)sc2c1` stands 25.6%.
Same read-out and setting: under `Cc1cc(-c2ccccc2F)c2ncn(C)c(=O)c2c1` stands 16%.
With `Cc1cc(-c2cccnc2)c2ncn(C)c(=O)c2c1`, the inhibition was found to be 1.8%.
On the same count and under the same terms, next, `Cc1cc(-c2ccc(F)cc2O)c2ncn(C)c(=O)c2c1`: 6.5%; `C#CCn1cnc2c(-c3nc4c(F)cc(OC)cc4s3)cc(C)cc2c1=O`: 27.7%; `COc1cc(Cl)c2nc(-c3cc(C)cc4c(=O)n(C)c(C)nc34)sc2c1`: 39.8%.
Consider `Cc1cc(-c2nc3c(Cl)cc4c(c3s2)OCCO4)c2ncn(C)c(=O)c2c1`, for which the inhibition was found to be 35.7%.
Turning to `Cc1cc(-c2nc3c(Cl)cc(OCCNS(=O)(=O)c4ccccc4)cc3s2)c2ncn(C)c(=O)c2c1`, the inhibition was determined as 17.9%.
As to `Cc1cc(-c2nccs2)c2ncn(C)c(=O)c2c1`, the inhibition is 7.1%.
`COc1ccccc1-c1cc(C)cc2c(=O)n(C)cnc12`: the inhibition was found to be 17.4%.
Same read-out and setting: under `Cc1cc(-c2nc3c(Cl)cc(Cl)cc3s2)c2ncn(C)c(=O)c2c1` stands 21.3%; under `COCn1cnc2c(-c3nc4c(s3)CCCC4)cc(C)cc2c1=O`, 35.7%; under `CCc1cc(-c2nc3c(s2)CCCC3)c2ncn(C)c(=O)c2c1`, 25.7%.
On the same count and under the same terms, under `CCn1cnc2c(-c3nc4c(s3)CCCC4)cc(C)cc2c1=O` stands 26.8%.
Same read-out and setting: under `COc1cc(F)c2nc(-c3cc(C)cc4c(=O)n(C)c(C)nc34)sc2c1` stands 20.1%; under `COc1cc(Cl)c2nc(-c3cc(C)cc4c(=O)n(C(C)C)cnc34)sc2c1`, 15.2%.
For `CCn1cnc2c(-c3nc4c(F)cc(OC)cc4s3)cc(C)cc2c1=O`, the inhibition was 18.8%.
For the compound `COc1cc(F)c2nc(-c3cc(C)cc4c(=O)n(C(C)C)cnc34)sc2c1`, the inhibition is 10.2%.
Still for that read-out and setting: next, `CCOCn1cnc2c(-c3nc4c(s3)CCCC4)cc(C)cc2c1=O`: 15.1%.

The same assay, now with this note: filed as antagonist.
In the case of `Cc1cc(-c2nc3c(Cl)cc(OCCNC(=O)c4ccccc4)cc3s2)c2ncn(C)c(=O)c2c1`, the inhibition was determined as 94.5%.
The same measure, in the same setting: under `CCOCn1cnc2c(-c3nc4c(Cl)cc(OC)cc4s3)cc(C)cc2c1=O` stands 91.2%; under `CCCCc1cc(-c2nc3c(s2)CCCC3)c2ncn(CC)c(=O)c2c1`, 9.3%.
The same measure, in the same setting: next, `CCc1cc(-c2nc3c(Cl)cc(OC)cc3s2)c2ncn(C)c(=O)c2c1`: 92.8%.
Same read-out and setting: under `CCCCc1cc(-c2nc3c(Cl)cc(OC)cc3s2)c2ncn(C)c(=O)c2c1` stands 47.6%; under `Cc1cc(-c2cc3ccccc3o2)c2ncn(C)c(=O)c2c1`, 44.4%; under `Cc1cc(-c2nc3c(Cl)cc(OCCNS(=O)(=O)c4ccc(Cl)cc4Cl)cc3s2)c2ncn(C)c(=O)c2c1`, 47.1%.
Regarding `Cc1cc(-c2nc3c(Cl)cc(OCCNC(=O)OC(C)(C)C)cc3s2)c2ncn(C)c(=O)c2c1`, the inhibition was 54.1%.
On the same count and under the same terms, next, `Cc1cc(-c2nc3c(s2)CCCC3)c2nc[nH]c(=O)c2c1`: 41.6%.
Still for that read-out and setting: next, `COCn1cnc2c(-c3nc4c(Cl)cc(OC)cc4s3)cc(C)cc2c1=O`: 45.3%.

Values taken from ChEMBL document CHEMBL4842351, “Synthesis and evaluation of novel and potent protease activated receptor 4 (PAR4) antagonists based on a quinazolin-4(3H)-one scaffold” (Eur J Med Chem, 2021).
